In ChEMBL document CHEMBL5214909 one finds CC50, IC50 and EC50 data, which are given here for 30 compounds.

In experiment [1] the test system is Huh-7. Description: Cytotoxicity against human Huh-7 cells by CytoTox 96 nonradioactive cytotoxicity assay. In kind it is functional. The essentials:
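Confluent cells were exposed to compound at 1 to 100 μM for 72 h, and cytotoxicity was read with the CytoTox 96 nonradioactive kit. CC50 came from a variable-slope fit, averaged over at least two determinations.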

In experiment [2] the target is Replicase polyprotein 1ab (Severe acute respiratory syndrome coronavirus 2, UniProt P0DTD1). As to the kind of experiment: Inhibition of SARS-CoV-2 3CLpro using FAM-SAVLQ/SG-QXL520 as substrate measured after 1 hr by fluorescence based microplate reader analysis. The method, boiled down:
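The protease was full-length, codon-optimized SARS-CoV-2 3CLpro with an N-terminal His6 tag, expressed from pET-28a(+). It was preincubated with serial inhibitor dilutions or DMSO for 1 h at 37 °C in 20 mM HEPES pH 8, 200 mM NaCl, 0.4 mM EDTA, 60% glycerol and 6 mM DTT. Substrate was then added. Fluorescence (ex 480/em 520 nm) was read 1 h later, minus a no-protease background. IC50 came from a variable-slope fit, averaged over at least two determinations.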

Experiment [3] is described as follows: Inhibition of MERS-CoV 3CLpro. On the set-up: species or system Middle East respiratory syndrome-related coronavirus.
Experiment [4] relates to SARS-CoV-2. Description: Antiviral activity against SARS-CoV-2 infected in African green monkey Vero E6 cells measured after 48 to 72 hrs. In kind it is functional, organism-based. The conditions noted are these: Severe acute respiratory syndrome coronavirus 2, Vero C1008.

On to `CC(C)C[C@H](NC(=O)OCC1CC2C=CC1C2)C(=O)N[C@@H](C[C@@H]1CCNC1=O)C(O)S(=O)(=O)O` (single isomer, unassigned), for which the half-maximal cytotoxic concentration (CC50) in experiment [1] is over 100000 nM.
With `[2H]C([2H])(OC(=O)N[C@@H](CC(C)C)C(=O)N[C@@H](CC1CCNC1=O)C(O)S(=O)(=O)O)C1CC2C=CCC(C2)C1` (single isomer, unassigned), the cytotoxic concentration (CC50) in experiment [1] is over 100000 nM.
On the same count and under the same terms, the same measure for `CCCCCC12CCC(COC(=O)N[C@@H](CC(C)C)C(=O)N[C@@H](C[C@@H]3CCNC3=O)C(O)S(=O)(=O)O)(CC1)CC2` (single isomer, unassigned): 21000 nM.
For `CC(C)C[C@H](NC(=O)OC1CC2CCC(C1)N2C(=O)OC(C)(C)C)C(=O)N[C@H](C=O)C[C@H]1CCNC1=O` (stereo not given in full), the CC50 in experiment [1] is over 100000 nM. The same compound returned a half-maximal inhibitory concentration (IC50) in experiment [2] of 1900 nM.
For `CC(C)C[C@H](NC(=O)OCC1CC2C=CC1C2)C(=O)N[C@H](C=O)C[C@@H]1CCNC1=O` (single isomer, unassigned), the CC50 in experiment [1] is over 100000 nM.
As for `CC(C)C[C@H](NC(=O)OCC12CC3CC(CC(C3)C1)C2)C(=O)N[C@H](C=O)C[C@H]1CCNC1=O`, the CC50 in experiment [1] is over 100000 nM. The IC50 came to 55 nM in experiment [3] and 180 nM in experiment [2].
In the case of `[2H]C([2H])(OC(=O)N[C@@H](CC(C)C)C(=O)N[C@H](C=O)CC1CCNC1=O)C12CCC(CCCCC)(CC1)CC2` (single isomer, unassigned), the CC50 in experiment [1] worked out at 20000 nM.
Turning to `CC(C)C[C@H](NC(=O)OCC12CC3CC(CC(O)(C3)C1)C2)C(=O)N[C@H](C=O)C[C@H]1CCNC1=O`, the CC50 in experiment [1] is over 100000 nM. In experiment [2], this compound returned an IC50 of 820 nM.
Consider `CC(C)C[C@H](NC(=O)OC1CC2CCC(C1)N2C(=O)OCc1ccccc1)C(=O)N[C@H](C=O)C[C@H]1CCNC1=O` (stereo not given in full), for which, in experiment [1], the half-maximal cytotoxic concentration (CC50) was over 100000 nM. This compound also yielded an IC50 in experiment [2] of 390 nM.
The like results for `[2H]C([2H])(OC(=O)N[C@@H](CC(C)C)C(=O)N[C@H](C=O)C[C@H]1CCNC1=O)C1CC2CCCC(C2)C1` (stereo not given in full) were, in that order, over 100000 nM and 290 nM.
The like results for `CC(C)C[C@H](NC(=O)OC1CC2CCC(C1)N2C(=O)OCc1ccccc1)C(=O)N[C@@H](C[C@H]1CCNC1=O)C(O)S(=O)(=O)O` (stereo not given in full) were, in that order, over 100000 nM and 370 nM.
`CC(C)C[C@H](NC(=O)OCC1C[C@H]2CCC[C@@H](C1)C2)C(=O)N[C@@H](C[C@@H]1CCNC1=O)C(O)S(=O)(=O)O` (single isomer, unassigned): the CC50 in experiment [1] was over 100000 nM. The EC50 in experiment [4] was 32 nM. Also, the IC50 in experiment [3] came to 49 nM.
As for `CCCCCC12CCC(COC(=O)N[C@@H](CC(C)C)C(=O)N[C@H](C=O)C[C@@H]3CCNC3=O)(CC1)CC2` (single isomer, unassigned), the cytotoxic concentration (CC50) in experiment [1] amounted to 21000 nM.
Take `[2H]C([2H])(OC(=O)N[C@@H](CC(C)C)C(=O)N[C@H](C=O)C[C@H]1CCNC1=O)C12CC3CC(CC(C3)C1)C2`: the CC50 in experiment [1] was over 100000 nM. Also, in experiment [2], the half-maximal inhibitory concentration (IC50) came to 290 nM.
As to `[2H]C([2H])(OC(=O)N[C@@H](CC(C)C)C(=O)N[C@H](C=O)CC1CCNC1=O)C1CC2C=CCC(C2)C1` (single isomer, unassigned), the CC50 in experiment [1] is over 100000 nM.
Regarding `[2H]C([2H])(OC(=O)N[C@@H](CC(C)C)C(=O)N[C@@H](CC1CCNC1=O)C(O)S(=O)(=O)O)C12CCC(CCCCC)(CC1)CC2` (single isomer, unassigned), in experiment [1], the half-maximal cytotoxic concentration (CC50) worked out at 23000 nM.
As for `[2H]C([2H])(OC(=O)N[C@@H](CC(C)C)C(=O)N[C@@H](C[C@H]1CCNC1=O)C(O)S(=O)(=O)[O-])C12CC3CC(CC(O)(C3)C1)C2.[Na+]` (stereo not given in full), the half-maximal cytotoxic concentration (CC50) in experiment [1] was over 100000 nM. Further, the IC50 in experiment [2] was 780 nM.
Consider `CC(C)C[C@H](NC(=O)OCC1CC2CCC1C2)C(=O)N[C@@H](C[C@@H]1CCNC1=O)C(O)S(=O)(=O)O` (single isomer, unassigned), for which the cytotoxic concentration (CC50) in experiment [1] was over 100000 nM. In experiment [3], the half-inhibitory concentration (IC50) is 58 nM.
For `CC(C)C[C@H](NC(=O)OCC1C[C@@H]2C=CC[C@H](C1)C2)C(=O)N[C@@H](C[C@@H]1CCNC1=O)C(O)S(=O)(=O)O` (single isomer, unassigned), the CC50 in experiment [1] was over 100000 nM.
Consider `CC(C)C[C@H](NC(=O)OCC12CC3CC(CC(O)(C3)C1)C2)C(=O)N[C@@H](C[C@H]1CCNC1=O)C(O)S(=O)(=O)O` (stereo not given in full), for which the CC50 in experiment [1] was over 100000 nM. Also, the IC50 in experiment [2] is 1030 nM.
Turning to `CC(C)C[C@H](NC(=O)OCC12CC3CC(CC(C3)C1)C2)C(=O)N[C@@H](C[C@H]1CCNC1=O)C(O)S(=O)(=O)O` (stereo not given in full), the 50% cytotoxic concentration (CC50) in experiment [1] was over 100000 nM. For the same compound, the IC50 in experiment [3] turned out to be 53 nM; in experiment [2], 150 nM.
Take `CC(C)C[C@H](NC(=O)OCC1CC2CCCC(C2)C1)C(=O)N[C@H](C=O)C[C@H]1CCNC1=O` (stereo not given in full): the 50% cytotoxic concentration (CC50) in experiment [1] is over 100000 nM. The compound further displayed an EC50 in experiment [4] of 35 nM. The concentration for half-maximal inhibition (IC50) in experiment [3] came to 52 nM; in experiment [2], 180 nM.
With `CC(C)C[C@H](NC(=O)OCCC12CC3CC(CC(C3)C1)C2)C(=O)N[C@H](C=O)C[C@H]1CCNC1=O`, the CC50 in experiment [1] was over 100000 nM. Also, the IC50 in experiment [2] was determined as 270 nM.
Turning to `CC(C)C[C@H](NC(=O)OCC1C[C@@H]2C=CC[C@H](C1)C2)C(=O)N[C@H](C=O)C[C@@H]1CCNC1=O` (single isomer, unassigned), the 50% cytotoxic concentration (CC50) in experiment [1] is over 100000 nM.
Turning to `[2H]C([2H])(OC(=O)N[C@@H](CC(C)C)C(=O)N[C@@H](C[C@H]1CCNC1=O)C(O)S(=O)(=O)[O-])C1CC2CCCC(C2)C1.[Na+]` (stereo not given in full), the cytotoxic concentration (CC50) in experiment [1] is over 100000 nM. For the same compound, in experiment [2], the IC50 amounted to 290 nM.
The like results for `[2H]C([2H])(OC(=O)N[C@@H](CC(C)C)C(=O)N[C@@H](C[C@H]1CCNC1=O)C(O)S(=O)(=O)[O-])C12CC3CC(CC(C3)C1)C2.[Na+]` (stereo not given in full) were, in that order, over 100000 nM and 270 nM.
Regarding `[2H]C([2H])(OC(=O)N[C@@H](CC(C)C)C(=O)N[C@H](C=O)C[C@H]1CCNC1=O)C12CC3CC(CC(O)(C3)C1)C2`, the 50% cytotoxic concentration (CC50) in experiment [1] was over 100000 nM. The compound also registered a 50% inhibitory concentration (IC50) in experiment [2] of 740 nM.
For `CC(C)C[C@H](NC(=O)OCCC12CC3CC(CC(C3)C1)C2)C(=O)N[C@@H](C[C@H]1CCNC1=O)C(O)S(=O)(=O)O` (stereo not given in full), in that order: over 100000 nM and 250 nM.
Turning to `CC(C)C[C@H](NC(=O)OC1CC2CCC(C1)N2C(=O)OC(C)(C)C)C(=O)N[C@@H](C[C@H]1CCNC1=O)C(O)S(=O)(=O)O` (stereo not given in full), the cytotoxic concentration (CC50) in experiment [1] was over 100000 nM. Also, the concentration for half-maximal inhibition (IC50) in experiment [2] stood at 1710 nM.
Take `CC(C)C[C@H](NC(=O)OCC1CC2CCC1C2)C(=O)N[C@H](C=O)C[C@@H]1CCNC1=O` (single isomer, unassigned): the CC50 in experiment [1] is over 100000 nM. This compound yielded a half-inhibitory concentration (IC50) in experiment [3] of 63 nM.
